Hits are enriched below; roughly 6.8% of the tested compounds scored in any of these assays.
ALR H2O2 inh: inhibitors of human ALR sulfhydryl oxidase, primary screen, biochemical, H2O2 detection, HRP-luminol luminescence, single point; AID 485317, 2010; FAD-linked sulfhydryl oxidase ALR (Homo sapiens), P55789; inhibition, % (concentration not given with the values); purified ALR, DTT oxidation; 290,000 compounds, 3.8% hits;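 active = mean replicate inhibition above about 79%, with every replicate also reaching it, limit read from the data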
Target sequence (P55789 whole entry, looked up): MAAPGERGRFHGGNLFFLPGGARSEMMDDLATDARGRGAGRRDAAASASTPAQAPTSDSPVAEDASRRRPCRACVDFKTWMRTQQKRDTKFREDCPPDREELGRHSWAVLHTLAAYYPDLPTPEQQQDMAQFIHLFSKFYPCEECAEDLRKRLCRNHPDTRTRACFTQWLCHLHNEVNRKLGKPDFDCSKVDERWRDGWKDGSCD
core dimer inh: inhibitors of HCV core protein dimerization, primary screen, biochemical, TR-FRET, high-throughput. TR-FRET GST/Flag-core106 dimerization, 1536-well. 300,000 compounds, 0.33% hits. inhibition, % at 5 µM;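 active = inhibition above the mean of all tested compounds plus 3 SD, set per screening campaign, cut at about 45% in these data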
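System – GST-tagged and Flag-tagged HCV core protein residues 1-106 · Repeats – one well for each compound · Technique – TR-FRET 671 and 617 nm emission · Doses – one concentration, 5 µM, in 0.5% DMSO · Times – 4 h, 22.5 °C incubation · Also added – Eu donor and XL665 acceptor anti-tag antibodies · Measure – percent inhibition of core106 dimerization signal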
HSF1 inhib: HSF1 inhibitors in luciferase reporter cells, primary screen, cell-based, NIH3T3, luminescence | activity change, negative = inhibition, % at 7.5 µM (by protocol) | AID 2098, 2009 | NIH3T3-HGL HSE-luciferase, MG132-induced, luminescence 8 h; stronger effect = lower value | 300,000 compounds, 0.77% hits;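 active = more than half of replicate wells show activity change below -50%, luminescence cut by over half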;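 also: luciferase reports HSF-1 transcriptional activity via heat shock element; 0% = median of DMSO wells and -100% = zero luminescence signal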
HSF-1 act: HSF-1 activators, primary screen, NIH3T3-HGL cells, MG132 stress, luminescence, single point; AID 504408, 2011; NIH3T3-HGL HSF-1 luciferase reporter, 8 h; 100% = twice DMSO control signal; 300,000 compounds, 1.7% hits; activation, % at 9 µM;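 active = mean replicate activation of at least 50% with a set share of replicates each reaching 50%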;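 also: 0% = median of the neutral control wells and 100% = twice that signal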
AI-2 QS modul: Vibrio harveyi AI-2 quorum sensing modulators, primary screen, JMH597 strain, luminescence/OD600 ratio; Vibrio harveyi JMH597 AI-2 luminescence/OD600 ratio, 9 h; stronger effect = lower value; strain lacks LuxN and CqsS sensors; 0 = neutral-control median; activity change, % at 7.5 µM; 300,000 compounds, 0.4% hits; AID 2094, 2009; in the data active = activity change below about -75%, passing the limit was not always enough;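 also: luminescence divided by OD600 gain over 9 h not by final OD600 alone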
PHOSPHO1 block: PubChem AID 1565 | 290,000 compounds, 1.1% hits | recombinant PHOSPHO1, absorbance phosphatase assay | inhibition, % at 13.3 µM; in the data active = inhibition above about 60%
Target sequence (Q8TCT1 whole entry, looked up): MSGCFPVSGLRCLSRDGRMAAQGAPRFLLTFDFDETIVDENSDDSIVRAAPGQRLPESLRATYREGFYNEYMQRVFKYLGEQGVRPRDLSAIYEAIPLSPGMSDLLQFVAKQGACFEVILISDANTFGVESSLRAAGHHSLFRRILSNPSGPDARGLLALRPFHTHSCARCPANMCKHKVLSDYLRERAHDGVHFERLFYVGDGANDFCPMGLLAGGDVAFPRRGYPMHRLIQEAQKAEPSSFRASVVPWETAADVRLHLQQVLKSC
An asterisk follows results filed as active; x = not tested or not shown.

SMILES	ALR H2O2 inh	core dimer inh	HSF1 inhib	HSF-1 act	AI-2 QS modul	PHOSPHO1 block
Oc1ccc(/C=N/NC(=S)NCC2CCCO2)cc1 (stereo unspecified)	98*	-2	11	18	-1	56
Cc1cc2n(n1)C(c1ccccc1)Nc1ccccc1-2 (stereo unspecified)	91*	7	x	x	0	11
Cc1ccsc1/C=N/N=C1\C(=O)Nc2ccccc21	-5	-2	4	5	20	5
COC(=O)C1CCN(C(=O)Cn2nnc(-c3cccc(F)c3)n2)CC1	3	-4	-12	-25	-8	26
COc1ccc(C(=O)n2cc(C(=O)c3cc(C)ccc3O)cn2)cc1OC	30	5	9	2	46	6
COc1ccc(C)cc1NC(=O)CSCc1ccccc1C	10	-2	25	31	-10	8
O=c1[nH]n(CC2COC3(CCCCC3)O2)c(=O)c2ccccc12 (stereo unspecified)	3	0	39	63*	33	23
COc1cccc(/C=C/C(=O)OCC(=O)NC(=O)NC2CCCCC2)c1	x	-2	3	-6	7	x
CC/C(=C(/CC)c1ccc(O)cc1)c1ccc(O)cc1	99*	3	-1	-6	-14	24
O=C1/C(=C/c2cccc([N+](=O)[O-])c2)Oc2cc(O)ccc21	5	-5	16	39	13	28
Cc1cccc(-n2nc3c(c2NC(=O)c2ccco2)CS(=O)C3)c1C (stereo unspecified)	x	-2	-16	-2	14	38
Cc1ccc(S(=O)(=O)N(C)C)cc1NC(=S)NC(C)CCC(C)C (stereo unspecified)	x	8	10	38	18	3
COc1cccc([C@@H]2Oc3ccc(OC)cc3C(=O)[C@H]2OC(=O)NCc2ccc3c(c2)OCO3)c1	-1	12	10	18	8	-4
Cc1ccc(S(=O)(=O)N2CCCCCC2)cc1C(=O)NCc1ccccn1	-5	6	4	14	25	28
Cc1[nH]c2ccccc2c1C(C[N+](=O)[O-])c1ccco1 (stereo unspecified)	21	13	7	18	7	-8
O=C(N1CCOCC1)C12CCC3CC(CC(C3)C1)C2	1	-6	-54*	-64	20	-2
CC(Oc1ccc(Cl)cc1Cl)c1nc(-c2ccccn2)no1 (stereo unspecified)	6	6	53	76*	12	25
Cc1c(C(=O)Nc2ccccc2[N+](=O)[O-])csc1-c1ccccc1	x	-7	15	61*	1	-9
CC(=O)Nc1ccc(SC[C@H](Cc2ccccc2)N2CCN(CC(C)C)CCC2=O)cc1	x	6	2	8	2	9
Cc1ccc(Cl)cc1NC(=O)Nn1cnnc1	-7	7	5	-8	15	36
CCOC(=O)N1CCN(C(=O)Nc2sc3nc4n(c(=O)c3c2C)CCC(C)CC4)CC1 (stereo unspecified)	7	14	28	3	15	74*
CS(=O)(=O)CCC(C(=O)Nc1ccc2c(c1)OCO2)N1Cc2ccccc2C1=O (stereo unspecified)	-29	6	1	3	18	24
COc1ccc2[nH]c(C(=O)O)c(NS(=O)(=O)c3ccc(C)c(C)c3)c2c1	97*	4	3	-18	18	15
CC(C)CNC(=O)c1nn(Cc2ccccc2)c(=O)c2ccccc12	x	2	5	-10	31	32
O=C(O)C(c1ccccc1)N1C(=O)/C(=C/c2cccs2)SC1=S (stereo unspecified)	98*	2	-2	4	43	25
SMILES	ALR H2O2 inh	core dimer inh	HSF1 inhib	HSF-1 act	AI-2 QS modul	PHOSPHO1 block
Cn1c2ccccc2c(=O)c2ccc(C#CC3(N)CCCCC3)cc21	-4	14	-43	-41	18	-13
NC(=S)N/N=C\c1ccc(-c2cccc(Cl)c2Cl)o1	-5	9	0	2	8	95*
COc1ccc2cc(C(c3nnnn3Cc3ccccc3)N3CCCCCC3)c(=O)[nH]c2c1 (stereo unspecified)	-11	8	-4	-7	37	94*
Cc1ccc2nc(NC(=O)c3ccc(NS(=O)(=O)c4cccs4)cc3)sc2c1	x	15	21	18	20	-2
COCOc1ccc(-c2oc3c(C/C=C(\C)CCC=C(C)C)ccc(O)c3c(=O)c2OCOC)c(OCOC)c1	-5	0	-1	10	24	x
Cc1ccc(NC(=S)Nc2cccc3ccccc23)cc1	-24	3	-80*	-83	14	48
CCN(CC)S(=O)(=O)c1cccc(-c2csc(C)n2)c1	97*	3	-2	0	5	32
NS(=O)(=O)c1ccc(Nc2c([N+](=O)[O-])cncc2[N+](=O)[O-])cc1	-52	4	-4	12	-93*	18
COc1ccc(-c2nc(CS(=O)CC(=O)NCCN3CCCCCC3)c(C)o2)cc1OC (stereo unspecified)	100*	-4	4	15	x	18
C(=N\Nc1cc(N2CCCCC2)ncn1)/c1ccco1	34	7	16	29	6	14
CC1(C)C(=O)Nc2ccccc2N1C(=O)COc1ccc(S(=O)(=O)N2CCOCC2)cc1Cl	-4	65*	-6	10	15	-7
CN(C)c1ccc(/C=N/NC(=O)c2ccc3nc[nH]c3c2)cc1	x	-14	-2	13	16	23
CNC(=O)Nc1nnc(C(C)(C)C)s1	x	2	-5	3	8	11
COc1cc(/C=N/NC(=O)c2cc(C3CC3)[nH]n2)ccc1O	99*	-4	2	5	26	-11
CCC(=O)Nc1cccc(NC(=S)NC(=O)c2ccc(C)cc2)c1	x	-4	14	35	4	50
S=C(NC1CCCCC1)NN(c1ccccc1)c1ccccc1	6	17	4	6	20	-21
CNC(=S)NCCc1c[nH]c2ccc(OC)cc12	99*	-3	-1	8	16	-23
COc1ccc(-n2cnnc2SCc2ncc(-c3ccccc3)o2)cc1	-2	-4	-1	-8	-5	-11
O=C1CCC/C(=N/NC(=O)c2sc3ccccc3c2Cl)C1	98*	-2	5	18	8	5
CC(=O)c1c(C)n(CC(=O)NCc2ccco2)c2ccccc12	x	-6	-5	-1	23	69*

Bioassay records: PubChem, several laboratories
